Measured values reported in ChEMBL document CHEMBL1153345, “Novel tricyclic inhibitors of IkappaB kinase” (J Med Chem, 2009).

Tests used:
[1] = biological target: T1, Inhibitor of nuclear factor kappa-B kinase subunit epsilon (Homo sapiens, UniProt Q14164); test: Inhibition of IKKepsilon
T1 sequence (Q14164 whole entry): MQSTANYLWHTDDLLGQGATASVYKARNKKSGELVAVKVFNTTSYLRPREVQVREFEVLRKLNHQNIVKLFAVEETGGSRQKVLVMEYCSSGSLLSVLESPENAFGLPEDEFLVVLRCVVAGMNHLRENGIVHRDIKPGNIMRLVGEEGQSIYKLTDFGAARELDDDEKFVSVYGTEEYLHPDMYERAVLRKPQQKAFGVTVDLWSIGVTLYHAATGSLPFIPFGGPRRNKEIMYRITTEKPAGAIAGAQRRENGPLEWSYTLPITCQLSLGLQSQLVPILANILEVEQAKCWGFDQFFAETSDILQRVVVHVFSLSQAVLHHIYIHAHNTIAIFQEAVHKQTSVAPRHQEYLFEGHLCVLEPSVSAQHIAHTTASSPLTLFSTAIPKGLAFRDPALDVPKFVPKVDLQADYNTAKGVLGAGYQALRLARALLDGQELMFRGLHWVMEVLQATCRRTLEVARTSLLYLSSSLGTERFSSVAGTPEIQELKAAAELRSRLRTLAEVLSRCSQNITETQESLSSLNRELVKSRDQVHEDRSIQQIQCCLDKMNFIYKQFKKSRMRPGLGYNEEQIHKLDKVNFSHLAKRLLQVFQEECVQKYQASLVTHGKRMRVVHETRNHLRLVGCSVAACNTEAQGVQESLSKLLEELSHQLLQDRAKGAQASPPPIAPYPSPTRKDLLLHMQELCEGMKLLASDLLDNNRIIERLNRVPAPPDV
How it was run: (§1)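 In-house kinase selectivity panel of 30 kinases; enzyme inhibition values reported in µM.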

[2] = biological target: Cyclin-dependent kinase 2 (Homo sapiens, UniProt P24941); test: Inhibition of Cdk2; how it was run: as §1
Liver microsomes [3] = test: Metabolic stability in rat liver microsomes assessed as clearance at 3 uM after 1 hr; format: ADME, Microsome
How it was run: (§2)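 Liver microsomes (mouse, human or rat) at 1 mg/mL protein with 3 µM compound in 65 mM phosphate buffer pH 7.4 and 1 mM NADPH, 37 °C, 1 h. Samples taken at 0 and 15 min and quenched with acetonitrile. Metabolic rate calculated from parent disappearance between 0 and 15 min.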

[4] = biological target: Tyrosine-protein kinase BTK (Homo sapiens, UniProt Q06187); test: Inhibition of Btk; how it was run: as §1
[5] = biological target: Proto-oncogene tyrosine-protein kinase Src (Homo sapiens, UniProt P12931); test: Inhibition of Src; how it was run: as §1
[6] = biological target: T2, Inhibitor of nuclear factor kappa-B kinase subunit beta (Homo sapiens, UniProt O14920); test: Inhibition of IKK2-mediated phosphorylation of GST-IkappaBalpha fusion protein afterr 60 mins by fluorescence polarization assay
T2 sequence (O14920 whole entry): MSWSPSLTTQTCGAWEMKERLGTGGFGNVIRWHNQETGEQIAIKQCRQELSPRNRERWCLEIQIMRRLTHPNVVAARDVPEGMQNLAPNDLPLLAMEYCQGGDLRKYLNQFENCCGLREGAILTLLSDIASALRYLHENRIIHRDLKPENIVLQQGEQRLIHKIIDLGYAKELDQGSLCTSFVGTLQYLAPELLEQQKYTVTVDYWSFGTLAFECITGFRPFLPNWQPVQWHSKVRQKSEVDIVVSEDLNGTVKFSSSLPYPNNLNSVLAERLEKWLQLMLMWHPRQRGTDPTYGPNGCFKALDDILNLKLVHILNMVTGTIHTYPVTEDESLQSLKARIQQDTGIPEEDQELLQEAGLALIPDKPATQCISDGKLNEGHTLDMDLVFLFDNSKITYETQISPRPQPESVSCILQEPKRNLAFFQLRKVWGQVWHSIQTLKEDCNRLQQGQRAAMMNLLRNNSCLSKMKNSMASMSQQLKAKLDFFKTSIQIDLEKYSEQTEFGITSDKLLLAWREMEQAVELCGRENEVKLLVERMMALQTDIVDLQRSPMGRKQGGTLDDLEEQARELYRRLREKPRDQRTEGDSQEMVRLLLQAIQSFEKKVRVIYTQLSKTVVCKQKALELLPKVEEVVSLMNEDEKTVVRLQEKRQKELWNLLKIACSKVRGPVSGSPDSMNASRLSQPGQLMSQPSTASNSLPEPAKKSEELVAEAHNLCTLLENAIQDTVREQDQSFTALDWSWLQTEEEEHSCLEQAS
How it was run: (§3)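 GST-IκBα (50 µg/mL) with 20 µM ATP in 25 mM Tris-HCl pH 7.5, 7.5 mM MgCl2, 1 mM DTT, 5% glycerol, BSA; reaction started by adding IKK enzyme (IKK-2 typically 3 µg/mL final) at room temperature. Stopped after 60 min with 33 mM EDTA. Phospho-IκBα quantified by fluorescence polarization, competing with a fluorescein-labelled phosphopeptide for anti-phospho-IκBα antibody.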

[7] = biological target: T3, Tyrosine-protein kinase ITK/TSK (Homo sapiens, UniProt Q08881); test: Inhibition of Itk; how it was run: as §1
T3 sequence (Q08881 whole entry): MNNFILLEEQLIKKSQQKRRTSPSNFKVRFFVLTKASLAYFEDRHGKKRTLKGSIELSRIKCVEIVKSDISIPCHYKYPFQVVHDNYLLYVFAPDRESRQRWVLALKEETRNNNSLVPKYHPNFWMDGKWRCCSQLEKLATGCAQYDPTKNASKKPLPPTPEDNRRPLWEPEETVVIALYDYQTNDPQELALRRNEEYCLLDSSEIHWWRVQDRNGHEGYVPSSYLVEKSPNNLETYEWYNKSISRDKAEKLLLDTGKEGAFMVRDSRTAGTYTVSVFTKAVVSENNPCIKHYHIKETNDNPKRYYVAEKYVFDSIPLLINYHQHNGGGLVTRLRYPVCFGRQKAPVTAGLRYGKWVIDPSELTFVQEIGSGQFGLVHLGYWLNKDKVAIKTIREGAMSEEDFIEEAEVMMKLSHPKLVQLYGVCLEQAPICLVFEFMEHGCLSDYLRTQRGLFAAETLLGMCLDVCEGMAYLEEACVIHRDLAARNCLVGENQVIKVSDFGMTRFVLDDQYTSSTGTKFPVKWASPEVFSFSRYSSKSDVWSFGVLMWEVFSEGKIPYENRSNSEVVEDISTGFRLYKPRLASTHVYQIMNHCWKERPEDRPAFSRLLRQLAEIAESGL

[8] = Metabolic stability in mouse liver microsomes assessed as clearance at 3 uM after 1 hr; format: ADME, Microsome; how it was run: as §2
[9] = biological target: T4, Inhibitor of nuclear factor kappa-B kinase subunit alpha (Homo sapiens, UniProt O15111); test: Inhibition of IKK1-mediated phosphorylation of GST-IkappaBalpha fusion protein afterr 60 mins by fluorescence polarization assay; how it was run: as §3
T4 sequence (O15111 whole entry): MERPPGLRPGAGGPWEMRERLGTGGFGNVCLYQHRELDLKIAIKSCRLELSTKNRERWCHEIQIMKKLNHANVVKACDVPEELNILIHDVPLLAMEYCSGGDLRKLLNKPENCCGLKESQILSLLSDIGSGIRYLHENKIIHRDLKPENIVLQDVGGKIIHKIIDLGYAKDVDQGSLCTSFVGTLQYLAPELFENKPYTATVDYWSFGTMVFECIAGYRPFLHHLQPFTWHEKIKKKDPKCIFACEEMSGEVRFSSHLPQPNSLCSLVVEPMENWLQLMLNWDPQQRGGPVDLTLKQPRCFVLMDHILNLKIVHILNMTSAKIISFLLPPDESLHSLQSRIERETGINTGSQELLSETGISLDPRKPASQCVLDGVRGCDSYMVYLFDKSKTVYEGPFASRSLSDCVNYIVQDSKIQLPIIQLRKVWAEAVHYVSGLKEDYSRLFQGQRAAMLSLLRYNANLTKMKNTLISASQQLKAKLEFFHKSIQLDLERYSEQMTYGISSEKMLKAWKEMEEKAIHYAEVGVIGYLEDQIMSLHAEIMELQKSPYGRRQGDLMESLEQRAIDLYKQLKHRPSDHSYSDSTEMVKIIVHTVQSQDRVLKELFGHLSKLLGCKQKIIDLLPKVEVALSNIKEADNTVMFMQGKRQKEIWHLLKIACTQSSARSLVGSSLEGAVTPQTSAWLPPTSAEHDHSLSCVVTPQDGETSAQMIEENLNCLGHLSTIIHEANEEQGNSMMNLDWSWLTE

[10] = biological target: Serine/threonine-protein kinase PLK1 (Homo sapiens, UniProt P53350); test: Inhibition of Plk1; how it was run: as §1
[11] = Inhibition of IGFR; how it was run: as §1
Liver microsomes [12] = test: Metabolic stability in human liver microsomes assessed as clearance at 3 uM after 1 hr; format: ADME, Microsome; how it was run: as §2
[13] = Half life in rat at 2 mg/kg, iv; format: ADME, organism-based; parameters: dose 2 mg/kg, route intravenous; settings: in vivo
How it was run: (§4)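 Some compounds were dosed as a cassette of five compounds at 2 mg/kg each, after prescreening to exclude potent CYP inhibitors (IC50 < 10 µM).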

[14] = Cmax in rat at 2 mg/kg, iv; format: ADME, organism-based; parameters: dose 2 mg/kg, route intravenous; settings: in vivo; how it was run: as §4
[15] = Volume of distribution at steady state in rat at 2 mg/kg, iv; format: ADME, organism-based; parameters: dose 2 mg/kg, route intravenous; settings: in vivo, read-out: Vdss; how it was run: as §4
[16] = AUC in rat at 2 mg/kg, iv; format: ADME, organism-based; parameters: dose 2 mg/kg, route intravenous; settings: plasma; how it was run: as §4
[17] = Selectivity ratio of IC50 for IKK1 to IC50 for IKK2
How it was run: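 Buffer was 25 mM Tris-HCl pH 7.5 with 7.5 mM MgCl2, 1 mM DTT, 5% glycerol and 470 µg/mL BSA. IKK-2 was typically 3 µg/mL final. Reactions ran 60 min at room temperature, stopped with 33 mM EDTA. Phospho-IκBα was read by fluorescence-polarization competition of a fluorescein phosphopeptide for an anti-phospho antibody. Ratio = IKK1 IC50/IKK2 IC50.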

[18] = Clearance in rat at 2 mg/kg, iv; format: ADME, organism-based; parameters: dose 2 mg/kg, route intravenous; settings: in vivo; how it was run: as §4
Mus musculus = test: Inhibition of LPS-induced TNFalpha release in serum of BALB/c mouse at 10 mg/kg, po administered 4 hrs before LPS challenge measured afterr 90 mins by ELISA relative to control; format: functional
How it was run: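 Female BALB/c mice, 6-8 weeks old, acclimated at least 1 week. Compound given orally in 100% PEG300 (0.1 mL) about 4 h before ip LPS (E. coli O111:B4, 0.1 mL of 10 µg/mL in PBS; 50 µg/kg). Vehicle-only controls. Blood taken 90 min after LPS; serum TNF-α by ELISA; mean ± SEM, n = 8 per group.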

PBMC = test: Inhibition of LPS-induced TNFalpha production in human PBMC preincubated for 30 mins before LPS challenge measured afterr 6 hrs by ELISA; format: functional, cell-based
How it was run: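 PBMCs from healthy donor blood, isolated over ficoll in RPMI containing EDTA and polymyxin, then resuspended in RPMI/10% FBS at 1 × 10^6 cells/mL. Compound preincubated 30 min, then LPS added (25 ng/mL final). Incubated 6 h at 37 °C, 5% CO2; supernatant TNF-α measured by ELISA.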

Sequence of Tyrosine-protein kinase BTK (Q06187 whole entry): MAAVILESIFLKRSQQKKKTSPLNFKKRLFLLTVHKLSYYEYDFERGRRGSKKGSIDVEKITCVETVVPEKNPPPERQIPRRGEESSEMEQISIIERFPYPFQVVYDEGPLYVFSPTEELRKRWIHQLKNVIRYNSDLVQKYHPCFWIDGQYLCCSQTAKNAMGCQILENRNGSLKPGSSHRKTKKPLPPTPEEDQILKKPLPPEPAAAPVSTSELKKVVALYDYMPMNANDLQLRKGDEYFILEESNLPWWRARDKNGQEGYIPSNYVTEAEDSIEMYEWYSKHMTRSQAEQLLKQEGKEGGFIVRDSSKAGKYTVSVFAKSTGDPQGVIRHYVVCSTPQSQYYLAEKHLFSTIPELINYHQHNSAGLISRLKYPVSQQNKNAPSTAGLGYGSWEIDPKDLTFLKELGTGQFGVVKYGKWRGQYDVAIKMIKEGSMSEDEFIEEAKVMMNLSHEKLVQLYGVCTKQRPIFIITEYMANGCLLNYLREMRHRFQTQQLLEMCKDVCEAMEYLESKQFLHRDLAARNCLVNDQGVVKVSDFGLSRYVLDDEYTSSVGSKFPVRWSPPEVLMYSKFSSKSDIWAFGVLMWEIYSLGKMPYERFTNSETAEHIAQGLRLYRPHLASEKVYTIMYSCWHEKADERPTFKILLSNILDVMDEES
Sequence of Serine/threonine-protein kinase PLK1 (P53350 whole entry): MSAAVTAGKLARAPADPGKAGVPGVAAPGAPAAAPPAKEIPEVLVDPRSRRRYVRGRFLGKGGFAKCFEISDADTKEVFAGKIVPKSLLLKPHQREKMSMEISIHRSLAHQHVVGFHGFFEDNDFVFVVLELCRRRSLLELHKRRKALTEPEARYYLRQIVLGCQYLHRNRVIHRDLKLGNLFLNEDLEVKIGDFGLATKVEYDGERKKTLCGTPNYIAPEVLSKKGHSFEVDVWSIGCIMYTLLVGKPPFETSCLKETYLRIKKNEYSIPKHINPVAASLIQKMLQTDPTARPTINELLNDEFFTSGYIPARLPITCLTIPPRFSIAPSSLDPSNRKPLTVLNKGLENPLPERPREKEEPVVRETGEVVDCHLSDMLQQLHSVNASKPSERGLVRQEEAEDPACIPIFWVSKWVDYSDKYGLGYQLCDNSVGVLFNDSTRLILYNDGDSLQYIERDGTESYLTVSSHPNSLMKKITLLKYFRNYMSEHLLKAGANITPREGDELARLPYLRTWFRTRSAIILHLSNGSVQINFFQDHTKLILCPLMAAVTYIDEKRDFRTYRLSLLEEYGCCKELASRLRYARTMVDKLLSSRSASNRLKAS
Sequence of Proto-oncogene tyrosine-protein kinase Src (P12931 2-536 limits assumed): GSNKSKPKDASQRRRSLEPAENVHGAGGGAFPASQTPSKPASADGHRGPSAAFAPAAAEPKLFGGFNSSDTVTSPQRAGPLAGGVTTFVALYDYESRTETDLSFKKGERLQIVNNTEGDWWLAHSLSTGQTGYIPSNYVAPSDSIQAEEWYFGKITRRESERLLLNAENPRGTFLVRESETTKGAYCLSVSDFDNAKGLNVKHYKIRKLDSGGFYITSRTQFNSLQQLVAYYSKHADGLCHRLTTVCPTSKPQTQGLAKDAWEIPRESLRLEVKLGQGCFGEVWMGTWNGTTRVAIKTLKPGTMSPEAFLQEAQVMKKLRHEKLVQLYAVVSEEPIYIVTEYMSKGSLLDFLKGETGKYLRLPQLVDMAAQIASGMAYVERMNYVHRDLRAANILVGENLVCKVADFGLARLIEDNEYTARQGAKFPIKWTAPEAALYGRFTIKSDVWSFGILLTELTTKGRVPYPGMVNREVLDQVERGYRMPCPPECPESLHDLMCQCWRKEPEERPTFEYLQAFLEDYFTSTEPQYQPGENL

SMILES | IC50 [1] [µM] | IC50 [2] [µM] | CL (Liver microsomes [3]) [nmol/mg/min] | IC50 [4] [µM] | IC50 [5] [µM] | IC50 [6] [µM] | IC50 [7] [µM] | CL [8] [nmol/mg/min] | IC50 [9] [µM] | IC50 [10] [µM] | IC50 [11] [µM] | CL (Liver microsomes [12]) [nmol/mg/min] | half-life [13] [min] | Cmax [14] [µM] | Vd [15] [L/kg] | AUC [16] [µM·h] | Ratio IC50 [17] | clearance [18] [mL/min/kg] | inhibition in vivo at 10 mg/kg (Mus musculus) [%] | IC50 (PBMC) [µM]
CNc1nc2oc(-c3ccccc3)nc2c2c1ncn2C | 17 | 16 | 0.14 | 23 | < 50 | 0.011 | 17 | 0.23 | 0.27 | < 50 | < 50 | 0.09 | – | – | – | – | – | – | – | –
CNc1nc2sc(-c3ccccc3)nc2c2c1ncn2C | – | – | 0.12 | – | – | 0.006 | – | 0.25 | 3.5 | – | – | 0.09 | 72 | 3 | 2.8 | 2.8 | 580 | 42 | – | –
CNc1nc2sc(-c3cccc(CNC(=O)c4csnn4)c3)nc2c2c1ncn2C | – | – | 0.14 | – | – | 0.016 | – | 0.23 | 10 | – | – | 0.16 | 36 | 3.9 | 0.2 | 5 | – | 3 | 50 | 0.082
CNc1nc2sc(-c3cccc(CNC(C)=O)c3)nc2c2c1ncn2C | 12 | 31 | – | 17 | < 50 | 0.022 | 9.1 | – | 1.9 | < 50 | < 50 | – | – | – | – | – | – | – | – | 0.35
CNc1nc2c(nc(-c3ccccc3)n2C)c2c1ncn2C | 14 | 23 | 0.08 | 14 | < 50 | 0.52 | 19 | 0.12 | 4.3 | 12 | < 50 | 0.13 | – | – | – | – | – | – | – | 0.44
